Test results: ChEMBL document CHEMBL3352043, “Discovery of small-molecule inhibitors selectively targeting the DNA-binding domain of the human androgen receptor” (J Med Chem, 2014)
Calls of active or inactive are those of the source. The rule behind the calls is not given here.

How the values were obtained:
LNCaP = assay: Growth inhibition of AR-dependent human LNCAP cells after 3 days by MTS assay; type: functional, cell-based
In short: (§1)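 LNCaP and MR49F cells were seeded at 3000 cells/well in RPMI 1640 with 5% charcoal-stripped serum. They were treated with 0.1 nM R1881 plus compound (0−25 μM) for 4 days; the figure legend gives 3 days. Readout was MTS tetrazolium absorbance. Growth was normalized as (sample − vehicle)/(0.1 nM R1881 − vehicle) × 100.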

MR49F = assay: Growth inhibition of enzalutamide-resistant human MR49F cells after 3 days by MTS assay; type: functional, cell-based; in short: as §1

## Brc1ncn(-c2csc(N3CCOCC3)n2)c1Br
LNCaP
  growth inhibition (GI): Dose-dependent effect
MR49F
  growth inhibition (GI): Active
